Assay results: ChEMBL document CHEMBL1833914, “Smardaesidins A-G, isopimarane and 20-nor-isopimarane diterpenoids from Smardaea sp., a fungal endophyte of the moss Ceratodon purpureus” (J Nat Prod, 2011)
The source made the active and inactive calls. The calls are words filed in the database; no cut-off is given here.

Columns and labels:
NCI-H460 [1] = assay: Cytotoxicity against human NCI-H460 cells after 72 hrs by Alamar blue assay; assay type: functional, cell-based; details: NCI-H460, 72 h
MCF7 [2] = assay: Cytotoxicity against human MCF7 cells at 10 uM after 72 hrs by Alamar blue assay; assay type: functional, cell-based
MCF7 [3] = assay: Cytotoxicity against human MCF7 cells after 72 hrs by Alamar blue assay; assay type: functional, cell-based; details: MCF7, 72 h
MDA-MB-231 [4] = assay: Cytotoxicity against human MDA-MB-231 cells after 72 hrs by Alamar blue assay; assay type: functional, cell-based; details: MDA-MB-231, 72 h
NCI-H460 [5] = assay: Cytotoxicity against human NCI-H460 cells at 10 uM after 72 hrs by Alamar blue assay; assay type: functional, cell-based
[6] = Cytotoxicity against human PC3M cells after 72 hrs by Alamar blue assay; assay type: functional, cell-based; details: PC-3M
PC-3M = assay: Cytotoxicity against human PC3M cells at 10 uM after 72 hrs by Alamar blue assay; assay type: functional, cell-based
MDA-MB-231 [7] = assay: Cytotoxicity against human MDA-MB-231 cells at 10 uM after 72 hrs by Alamar blue assay; assay type: functional, cell-based
SF-268 [8] = assay: Cytotoxicity against human SF268 cells after 72 hrs by Alamar blue assay; assay type: functional, cell-based; details: SF-268, 72 h
SF-268 [9] = assay: Cytotoxicity against human SF268 cells at 10 uM after 72 hrs by Alamar blue assay; assay type: functional, cell-based
WI-38 = assay: Cytotoxicity against human WI38 cells after 72 hrs by Alamar blue assay; assay type: cell-based; details: WI-38, 72 h
PC-3 = assay: Cytotoxicity against human PC3 cells after 72 hrs by Alamar blue assay; assay type: functional, cell-based; details: PC-3, 72 h
MIA PaCa-2 = assay: Cytotoxicity against human MIAPaCa2 cells after 72 hrs by Alamar blue assay; assay type: functional, cell-based; details: MIA PaCa-2, 72 h
MDA-MB-231 [10] = assay: Inhibition of human MDA-MB-231 cell migration at 2 uM after 40 hrs by wound-healing assay; assay type: functional, cell-based
Summary of the method: (§1)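 Wound-healing assay: MDA-MB-231 cells grown in DMEM/Ham's F-12 with 10% FBS and gentamicin (50 μg/mL) at 37 °C, 5% CO2. Cells seeded at 150 000/well and grown 24 h to >90% confluent monolayer. Monolayer scratched with toothpick, washed with PBS, fresh medium added, compound in DMSO added in duplicate, 40 h. LY294002 7.5 μM positive control. Wound area measured by ImageJ from three photos per well.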

MDA-MB-231 [11] = assay: Antiproliferative activity against human MDA-MB-231 cells after 72 hrs by Alamar blue assay; assay type: functional, cell-based; details: MDA-MB-231, 72 h
Summary of the method: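 alamarBlue proliferation/survival read-out in MDA-MB-231 after 72 h exposure. Reagent added to 10% final, 4 h incubation, fluorescence at ex 560/em 590 nm as percent of DMSO vehicle; IC50 and IC25 reported as mean ± error.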

MDA-MB-231 [12] = assay: Inhibition of human MDA-MB-231 cell migration after 40 hrs by wound-healing assay; assay type: functional, cell-based; details: MDA-MB-231, 40 h; summary of the method: as §1
MDA-MB-231 [13] = assay: Inhibition of human MDA-MB-231 cell migration at 5 uM after 40 hrs by wound-healing assay; assay type: functional, cell-based; summary of the method: as §1

Compound	IC50 (NCI-H460 [1]) [µM]	Activity (MCF7 [2])	IC50 (MCF7 [3]) [µM]	IC50 (MDA-MB-231 [4]) [µM]	Activity (NCI-H460 [5])	IC50 [6] [µM]	Activity (PC-3M)	Activity (MDA-MB-231 [7])	IC50 (SF-268 [8]) [µM]	Activity (SF-268 [9])	IC50 (WI-38) [µM]	IC50 (PC-3) [µM]	IC50 (MIA PaCa-2) [µM]	inhibition (MDA-MB-231 [10])	IC25 (MDA-MB-231 [11]) [µM]	IC50 (MDA-MB-231 [11]) [µM]	IC50 (MDA-MB-231 [12]) [µM]	inhibition (MDA-MB-231 [13])
C=C[C@]1(C)C=C2C(=O)[C@@]3(OC(C)=O)OC(=O)[C@@]4(CCCC(C)(C)[C@H]34)[C@@]2(O)CC1	2.8	Active	2	2.5	Active	2.7	Active	Active	4.9	Active								
COc1cccc2c1C(=O)c1c(O)c3c(c(O)c1C2=O)C[C@@](O)(C(=O)CO)C[C@@H]3O[C@H]1C[C@H](N)[C@H](O)[C@H](C)O1 [DOXORUBICIN]	0.3		0.4	0.5					0.6		0.8	0.3	0.3					
C=C[C@]1(C)C=C2C(=O)[C@@]3(O)OC(=O)[C@@]4(CCCC(C)(C)[C@H]34)[C@@]2(O)CC1 [SPHAEROPSIDIN A]	1.9	Active	3	1.4	Active	2.4	Active	Active	2.1	Active	3.7	2.5	2	Active	1.5	3	1.5	
C=C[C@]1(C)C=C2C(=O)[C@@]3(O)OC(=O)[C@@]4(CCCC(C)(C)[C@H]34)[C@@]2(O)[C@H](O)C1 [SPHAEROPSIDIN D]	> 10	Active	> 10	3.7	Active	> 10	Active	Active	7.5	Active	> 10	9.6	9		> 5	> 5	4.8	Active
